Compound activity deposited in PubChem by Johns Hopkins Ion Channel Center.
Rows were chosen to be rich in hits. Some 3.7% of all compounds tested hit in one or more screens of this group.
hERG rescue – shields human hERG channel from block by proarrhythmic agents; CHO-hERG, FluxOR thallium flux, dofetilide IC70 present; activation (rescue from dofetilide block), less the hit threshold, % at 10 µM; hit rate 0.51% among 310,000; AID 1511;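 active means activation above the mean of controls blocked by dofetilide plus 5 SD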;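 further: thallium influx through hERG after potassium depolarization seen as dye fluorescence rise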
Target sequence (Q12809 whole entry, looked up): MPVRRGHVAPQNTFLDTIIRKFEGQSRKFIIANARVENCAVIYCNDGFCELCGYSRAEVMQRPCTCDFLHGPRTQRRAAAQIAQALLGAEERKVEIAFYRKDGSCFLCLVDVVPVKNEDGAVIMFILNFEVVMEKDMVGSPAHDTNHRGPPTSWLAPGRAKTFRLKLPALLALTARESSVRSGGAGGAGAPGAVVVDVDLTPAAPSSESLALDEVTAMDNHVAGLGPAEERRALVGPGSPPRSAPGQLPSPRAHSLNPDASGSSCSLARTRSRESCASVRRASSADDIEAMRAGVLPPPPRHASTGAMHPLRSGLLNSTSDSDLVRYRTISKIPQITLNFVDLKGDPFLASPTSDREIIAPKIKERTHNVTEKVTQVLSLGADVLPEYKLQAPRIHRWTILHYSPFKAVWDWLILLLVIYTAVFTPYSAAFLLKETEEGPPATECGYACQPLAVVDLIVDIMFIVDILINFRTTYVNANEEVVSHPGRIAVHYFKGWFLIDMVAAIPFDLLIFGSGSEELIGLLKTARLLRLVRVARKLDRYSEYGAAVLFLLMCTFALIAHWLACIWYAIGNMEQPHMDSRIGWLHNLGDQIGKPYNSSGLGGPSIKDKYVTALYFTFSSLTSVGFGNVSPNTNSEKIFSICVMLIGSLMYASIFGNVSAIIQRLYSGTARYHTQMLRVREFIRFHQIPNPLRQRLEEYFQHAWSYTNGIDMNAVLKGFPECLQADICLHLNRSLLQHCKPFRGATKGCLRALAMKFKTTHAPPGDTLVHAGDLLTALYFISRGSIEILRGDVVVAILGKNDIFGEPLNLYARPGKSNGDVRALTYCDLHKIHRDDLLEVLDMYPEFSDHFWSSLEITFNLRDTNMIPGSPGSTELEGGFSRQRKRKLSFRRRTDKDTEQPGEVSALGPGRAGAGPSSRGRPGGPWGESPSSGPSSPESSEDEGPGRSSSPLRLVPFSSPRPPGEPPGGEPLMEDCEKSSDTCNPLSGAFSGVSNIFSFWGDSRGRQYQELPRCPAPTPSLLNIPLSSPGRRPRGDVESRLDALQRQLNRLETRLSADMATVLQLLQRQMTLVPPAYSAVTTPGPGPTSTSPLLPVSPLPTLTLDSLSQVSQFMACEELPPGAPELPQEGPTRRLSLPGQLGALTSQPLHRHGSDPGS
KCNQ1 pot – potentiators or activators of human KCNQ1 potassium channel. P51787. CHO-K1 KCNQ1, thallium flux FluxOR fluorescence; hits give high values. B-score at 10 µM. hit rate 0.35% among 310,000. AID 2648;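 active means fluorescence ratio B-score, a plate-corrected score, at least three library SD, with initial intensity B-score within 5 SD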
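Assay system: stable KCNQ1 CHO-K1 line; medium: assay buffer, equal DMSO in all wells; timing: 90 min dye loading and 20 min compound exposure, both at room temperature; technique: kinetic FluxOR thallium fluorescence, 10-s 1-Hz baseline, 110-s post-stimulus read; read-out basis: B score of baseline-normalized fluorescence ratio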
Kir21 block – blocks the mouse Kir2.1 inward-rectifier potassium channel | HEK293-Kir2.1, FluxOR thallium flux fluorescence; hits give low values | B-score at 10 µM | hit rate 0.85% among 310,000 | AID 1672;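 active means fluorescence ratio B-score at or below minus 3 SD of library scores, with starting-brightness B-score within 2 SD, cut at about -4.2 in these data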;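 further: channel flux triggered by added potassium and thallium sulfate stimulus; B-score of peak minus minimum fluorescence over baseline after thallium stimulus; more negative B-score means stronger Kir2.1 block with less thallium influx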
KCNK3 block – human KCNK3 channel inhibition, primary screen; O14649; CHO-KCNK3 thallium flux, FluxOR fluorescence; hits give low values; B-score at 10 µM; hit rate 0.84% among 340,000; AID 602410;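 active means B-score under library mean minus 4 SD, starting fluorescence ratio at most library mean plus 5 SD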;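 further: more negative B-score means stronger inhibition of thallium flux through KCNK3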
KCNQ1 block – blocks the human KCNQ1 potassium channel. hit rate 1.3% among 310,000. B-score at 10 µM. CHO-K1 KCNQ1, FluxOR thallium flux fluorescence; hits give high values. P51787;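 active means compounds whose thallium flux B-score, printed positive for inhibition, exceeds three library SD while starting fluorescence stays within three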;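 further: channel opened by potassium depolarization with thallium stimulus after 20 min compound exposure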
KCNK9 block – blocks the human KCNK9 two-pore domain potassium channel; Q9NPC2; HEK293 KCNK9, FluxOR thallium flux fluorescence; hits give low values; B-score at 10 µM; hit rate 1.2% among 310,000; AID 488922;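 active means ratio B-score over 3 SD below the library mean, with starting fluorescence within 5 SD of its mean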;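 further: negative B-score means less thallium flux so channel inhibition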
Each line names hits and unclear results; the compound was inactive in the other large screens.

CC(=N\NC(=O)c1ccc([N+](=O)[O-])cc1)/C(=N/O)C(=O)Nc1ccccc1	KCNQ1 block 6
C=CCNc1nc(Nc2ccc([N+](=O)[O-])cc2)nc(N2CCCC2)n1	KCNQ1 block 8
N#CCCN(NC1=NS(=O)(=O)c2ccccc21)C(=O)c1ccccc1Br	none
NC(=O)C1CCN(C(=O)CSc2nc3ccccc3s2)CC1	hERG rescue 5.6
CN(C)c1cc(N/N=C/c2ccc(Cl)cc2)nc(N(C)C)n1	KCNQ1 block 7
CC1=CC(=O)N(c2ccc(C)cc2)C1c1ccc(Cl)cc1 (stereo unspecified)	Kir21 block -4.5
COc1ccc(CNC[C@H]2O[C@@H](n3cnc4c(N)ncnc43)[C@H](O)[C@@H]2O)cc1OC	none (no result: hERG rescue, KCNQ1 pot, Kir21 block, KCNQ1 block, KCNK9 block)
O=[n+]1c2c(n([O-])c3cc(F)c(N4CCCC4)cc31)CCCC2	KCNQ1 block 9
Fc1ccc(-c2csc(=S)[nH]2)cc1	hERG rescue 48, KCNQ1 pot 35
CCOC(=O)c1nn(-c2ccc(F)cc2)c(=O)cc1OCC(=O)Nc1ccc(OCC)cc1	none
CCCOc1ccc(/C=C/C(=O)Nc2ccc([N+](=O)[O-])cc2)cc1	KCNQ1 block 7
Cc1ccc(Cl)cc1NS(=O)(=O)c1ccccc1	none (no result: hERG rescue, KCNQ1 pot, Kir21 block, KCNQ1 block, KCNK9 block)
CSCCC(NC(=O)COc1ccccc1)C(=O)N1CC(C)OC(C)C1 (stereo unspecified)	none (no result: hERG rescue, KCNQ1 pot, Kir21 block, KCNQ1 block, KCNK9 block)
O=C(Nc1ccc(CN2CCS(=O)(=O)CC2)cc1)c1ccc(Cl)cc1	none
CCOC(=O)/C(=C/c1ccc(OC(=O)c2ccccc2)cc1)C(C)=O	Kir21 block -9.4
CCn1c(=O)c(CCC(=O)NCCN2CCOCC2)c(C)c2c(C)nn(-c3ccccc3)c21	none
N#Cc1ccc(C2=NC(C(F)(F)F)(C(F)(F)F)c3c(n(Cc4ccco4)c(=O)[nH]c3=O)N2)cc1	KCNQ1 block 7
COc1ccccc1CNS(=O)(=O)c1ccc(Br)s1	Kir21 block -4.98
Cc1c(C(=O)N(Cc2ccco2)Cc2cccs2)oc2ccccc12	none (no result: hERG rescue, KCNQ1 pot, Kir21 block, KCNQ1 block, KCNK9 block)
O=C(Nc1cccc(-c2cccc(F)c2)c1)C1CCN(Cc2ccco2)CC1	Kir21 block -4.91
CN(c1cccc(NC(=O)CN(c2cccc(Cl)c2)S(=O)(=O)c2ccc(Cl)cc2)c1)S(C)(=O)=O	KCNK9 block -7.35
COc1cc(OC)cc(C(=O)NCC(=O)Nc2ccc(-c3ccccc3)cc2)c1	none
COC(=O)c1c(NC(=O)C(C)(C)C)csc1C	hERG rescue 8.2
CCOC(=O)c1cccc(NC(=O)CSc2nnc(COc3ccccc3)n2CC)c1	none
S=C(NCCc1ccccc1)N/N=C/c1c(Cl)cccc1Cl	hERG rescue 11.0
Cc1ccc(/C=C2\SC(=S)N(CCCC(=O)Nc3ccccc3C(=O)O)C2=O)cc1	none
COC(=O)C1=C(C)N=c2s/c(=C/c3ccoc3)c(=O)n2C1c1ccccc1 (stereo unspecified)	KCNQ1 block 9
O=C(CN1CCC(NC(=O)Nc2ccc(F)cc2)CC1)Nc1ccccc1[N+](=O)[O-]	none
CCc1ccc(NC(=O)C(=O)NNC(=O)c2ccc(OC)cc2)cc1	hERG rescue 36.1, KCNQ1 pot 77
CC(=O)c1cccc(OC(=O)C2=CC=CN3CCS(=O)(=O)N=C23)c1	none (no result: hERG rescue, KCNQ1 pot, Kir21 block, KCNQ1 block, KCNK9 block)
COCCNC(=O)c1ccc(NC(=O)C2(c3ccccc3)CCCC2)cc1	hERG rescue 7.5
CC(NC(=O)c1cccc(Cn2cc([N+](=O)[O-])cn2)c1)c1ccc(C(C)(C)C)cc1 (stereo unspecified)	KCNK9 block -7.57
Cc1ccc(N/C(C(Cl)=C(Cl)Cl)=C(/Cl)[N+](=O)[O-])c(C)c1	none
O=C(NC(=S)N1CCc2ccccc21)c1ccccc1	hERG rescue 24
COc1cc(CNC(C)(C)CO)cc(Br)c1OCc1ccc(Cl)cc1Cl	Kir21 block -10, KCNK9 block -6.6
Cc1cc(C)n(CCC(=O)N/N=C/c2ccc(Cl)c([N+](=O)[O-])c2)n1	KCNQ1 block 7
COc1ccccc1C(=O)NNC(=O)C(=O)Nc1ccc(C)cc1	hERG rescue 47
COc1ccccc1CCN1CCCC(CN(C)Cc2ccc(OCCO)cc2)C1 (stereo unspecified)	none
CN(C)CCCOC(=O)c1sc2ccccc2c1Cl	Kir21 block -7.27
O=C(NNc1ccccc1Br)C(O)(c1cccc(C(F)(F)F)c1)c1cccc(C(F)(F)F)c1	KCNK9 block -8.26
O=S(=O)(N1CCOCC1)n1c(Cc2ccccc2)nc2ccccc21	Kir21 block -4.3
Cc1ccc(C)c2[nH]c(=O)c(CN(Cc3ccco3)S(=O)(=O)c3ccc4c(c3)OCCO4)cc12	KCNQ1 block 6
O=C(COc1ccccc1)Nc1nnc(S(=O)(=O)Nc2ccccc2)s1	none
CCCOc1ccc(C(CC(=O)O)NC(=O)c2sc3ccccc3c2Cl)cc1 (stereo unspecified)	none
COc1ccc(CCC(C)NCc2ccc(Cl)c(Cl)c2)cc1 (stereo unspecified)	Kir21 block -4.5
COc1ccc(N2CCCn3c2nc2c3c(=O)n(CCc3ccccc3)c(=O)n2C)cc1	none
CCOC(=O)C(CC)/C(C)=N/NC(=O)c1ccc([N+](=O)[O-])cc1 (stereo unspecified)	none
COc1ccc(N(C)S(=O)(=O)c2ccc3c(c2)CCN3C(=O)C2CC2)c(OC)c1	none
Cc1cc(C)n(-c2nc3sc4c(c3c(=O)[nH]2)CCCC4)n1	KCNQ1 pot 13 (no result: KCNK3 block)
CC(=O)C1=C(C)OC(N)=C(C#N)C1c1cccc2ccccc12 (stereo unspecified)	none
COc1ccc(-c2c[n+]3c4n2CCCCC4=C(c2ccc(Br)cc2)C3)cc1	KCNQ1 block 11
COc1ccc(NC(=O)C(=O)NNC(=O)c2cccs2)c(OC)c1	hERG rescue 12, KCNQ1 pot 22
O=C(OC(C(=O)Nc1cc(Cl)cc(Cl)c1)c1ccccc1)C1=COCCO1 (stereo unspecified)	none
CN(Cc1ccccc1F)C(=O)CN1C(=O)NC2(CCc3ccccc32)C1=O (stereo unspecified)	none (no result: hERG rescue, KCNQ1 pot, Kir21 block, KCNQ1 block, KCNK9 block)
COc1cc(OC)c(OC)cc1CN1CCN(c2ccccc2OC)CC1	none
COc1ccccc1C(=O)NNC(=O)C(=O)Nc1ccc(C)c(Cl)c1	hERG rescue 61, KCNQ1 pot 94
CC1c2cc3c(cc2CCN1C(=O)c1ccc(C(F)(F)F)cc1)OCCCO3 (stereo unspecified)	KCNK9 block -6.9
O=C1CCCc2nc(N3CCN(C(=O)c4ccco4)CC3)ncc21	none
CN(CCCN1c2ccccc2CCc2ccccc21)CC(=O)c1ccc(Cl)cc1	none (no result: KCNK3 block)
COc1ccc(C(=O)NNC(=O)C(=O)Nc2ccc(C)cc2)cc1	hERG rescue 15.0, KCNQ1 pot 41
CC1CCC(NC(=O)c2ccc(NC(=O)CC3SC(N4CCCC4)=NC3=O)cc2)CC1 (stereo unspecified)	none
